# Test results as given in ChEMBL document CHEMBL3091379, “A selective mitochondrial-targeted chlorambucil with remarkable cytotoxicity in breast and pancreatic cancers” (J Med Chem, 2013).
# pIC50: −log10 of the molar value. Calls of active or inactive are those of the source. The rule behind the calls is not given here.
# Assays:
# [1] = tested on: MDA-MB-468; test: Sensitivity ratio of chlorambucil IC50 to compound IC50 for human MDA-MB-468 cells; format: functional
# [2] = Cell cycle arrest in human MIAPaCa2 cells assessed as increase of […] cells at 2 uM after 24 to 72 hrs by flow cytometry; format: functional, cell-based; details: MIA PaCa-2
# How it was run: (§1)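 Cells in 6-well dishes exposed to 2 or 20 μM for 0−72 h, trypsinized, PBS-washed, fixed and permeabilized in 70% ethanol. Stained with 10 μg/mL propidium iodide plus 100 μg/mL RNase A. DNA content read by flow cytometry with 488 nm excitation and 575/26 nm bandpass.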
# [3] = tested on: MCF7; test: Sensitivity ratio of chlorambucil IC50 to compound IC50 for human MCF7 cells; format: functional
# [4] = Cytotoxicity against human SKBR3 cells after 72 hrs by MTT assay; format: functional, cell-based; details: SK-BR-3, 72 h
# How it was run: (§2)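 Cells seeded at 4 × 10^3 per well, adhered overnight, then exposed continuously for 72 h. Media refreshed, MTT added to 0.3 mg/mL final, 4 h at 37 °C. Formazan dissolved in DMSO and read at 570 nm. IC50 taken from log concentration vs % nonviable cells; triplicate wells. Rho θ lines grown with 50 μg/mL uridine.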
# [5] = tested on: BT-549; test: Cytotoxicity against human BT549 cells after 72 hrs by MTT assay; format: functional, cell-based; details: BT-549, 72 h; how it was run: as §2
# [6] = Cytotoxicity against human Hs578T cells after 72 hrs by MTT assay; format: functional, cell-based; details: Hs-578T; how it was run: as §2
# [7] = tested on: MDA-MB-435; test: Cytotoxicity against mitochondrial DNA-deficient human MDA-MB-435 rho theta-W02 cells after 72 hrs by MTT assay; format: functional, cell-based; details: MDA-MB-435, 72 h; how it was run: as §2
# [8] = tested on: MDA-MB-468; test: Cytotoxicity against human MDA-MB-468 cells after 72 hrs by MTT assay in presence of NAC; format: functional, cell-based; details: MDA-MB-468, 72 h
# [9] = Cytotoxicity against human MIAPaCa2 cells after 72 hrs by MTT assay; format: functional, cell-based; details: MIA PaCa-2, 72 h; how it was run: as §2
# [10] = tested on: MDA-MB-231; test: Sensitivity ratio of chlorambucil IC50 to compound IC50 for human MDA-MB-231 cells; format: functional
# [11] = Cell cycle arrest in human MIAPaCa2 cells assessed as accumulation at G2/M phase at 2 uM after 24 to 48 hrs by flow cytometry; format: functional, cell-based; details: MIA PaCa-2; how it was run: as §1
# [12] = tested on: CAMA-1; test: Sensitivity ratio of chlorambucil IC50 to compound IC50 for human CAMA1 cells; format: functional
# [13] = Drug uptake in cytoplasm of human MIAPaCa2 cells at 10 uM after 18 hrs using […] staining by laser-scanning confocal microscopy; format: ADME, cell-based; details: mia paca-2, 18 h
# How it was run: (§3)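 Cells on glass coverslips, adhered overnight, exposed 18 h at 10 μM. Fixed in 3.7% formaldehyde 15 min at RT, permeabilized in ice-cold acetone 5 min at −20 °C, blocked in 1% BSA/PBS. Anti-TPP antisera and anti-complex I antibody (1:1000) overnight at 4 °C, then Cy5/Cy3 secondaries (1:200) 2 h. Imaged by scanning confocal microscopy.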
# [14] = Cell cycle arrest in human MIAPaCa2 cells assessed as accumulation at S phase at 2 uM after 24 hrs by flow cytometry; format: functional, cell-based; details: MIA PaCa-2; how it was run: as §1
# [15] = Cytotoxicity against human CAMA1 cells after 72 hrs by MTT assay; format: functional, cell-based; details: CAMA-1, 72 h; how it was run: as §2
# [16] = Drug uptake in nucleus of human MIAPaCa2 cells at 10 uM after 18 hrs using […] staining by laser-scanning confocal microscopy; format: ADME, cell-based; details: mia paca-2, 18 h; how it was run: as §3
# [17] = tested on: MDA-MB-435; test: Cytotoxicity against mitochondrial DNA-deficient human MDA-MB-435 rho theta-W01 cells after 72 hrs by MTT assay; format: functional, cell-based; details: MDA-MB-435, 72 h; how it was run: as §2
# [18] = tested on: MDA-MB-435; test: Ratio of IC50 for mitochondrial DNA-deficient human MDA-MB-435 rho theta-W01 cells to IC50 for wild type human MDA-MB-435 cells; format: functional
# [19] = tested on: MDA-MB-468; test: Cytotoxicity against human MDA-MB-468 cells after 72 hrs by MTT assay; format: functional, cell-based; details: MDA-MB-468, 72 h; how it was run: as §2
# [20] = tested on: MDA-MB-231; test: Ratio of IC50 for mitochondrial DNA-deficient human MDA-MB-231 rho theta-W02 cells to IC50 for wild type human […]; format: functional
# [21] = tested on: SK-BR-3; test: Sensitivity ratio of chlorambucil IC50 to compound IC50 for human SKBR3 cells; format: functional
# [22] = tested on: MDA-MB-231; test: Cytotoxicity against mitochondrial DNA-deficient human MDA-MB-231 rho theta-W02 cells after 72 hrs by MTT assay; format: functional, cell-based; details: MDA-MB-231, 72 h; how it was run: as §2
# [23] = tested on: MDA-MB-435; test: Ratio of IC50 for mitochondrial DNA-deficient human MDA-MB-435 rho theta-W02 cells to IC50 for wild type human MDA-MB-435 cells; format: functional
# [24] = tested on: MDA-MB-468; test: Induction of nuclear DNA damage in human MDA-MB-468 cells assessed as increase in gammaH2A.X expression after 5 to 24 hrs by Western blotting analysis; format: functional, cell-based
# [25] = tested on: MDA-MB-435; test: Cytotoxicity against wild type human MDA-MB-435 cells after 72 hrs by MTT assay; format: functional, cell-based; details: MDA-MB-435, 72 h; how it was run: as §2
# [26] = tested on: BT-549; test: Sensitivity ratio of chlorambucil IC50 to compound IC50 for human BT549 cells; format: functional
# [27] = tested on: MIA PaCa-2; test: Induction of nuclear DNA damage in human MIAPaCa2 cells assessed as increase in gammaH2A.X expression at 2 uM by Western blotting analysis; format: functional, cell-based; details: TDE = time-dependent effect
# [28] = tested on: BT-474; test: Cytotoxicity against human BT474 cells after 72 hrs by MTT assay; format: functional, cell-based; details: BT-474, 72 h
# [29] = tested on: MDA-MB-231; test: Cytotoxicity against wild type human MDA-MB-231 cells after 72 hrs by MTT assay; format: functional, cell-based; details: MDA-MB-231, 72 h; how it was run: as §2
# [30] = tested on: MIA PaCa-2; test: Induction of nuclear DNA damage in human MIAPaCa2 cells assessed as increase in gammaH2A.X expression after 5 to 24 hrs by Western blotting analysis; format: functional, cell-based
# [31] = tested on: MIA PaCa-2; test: Induction of nuclear DNA damage in human MIAPaCa2 cells assessed as increase in gammaH2A.X expression after 24 hrs by Western blotting analysis relative to control; format: functional
# [32] = tested on: MIA PaCa-2; test: Sensitivity ratio of chlorambucil IC50 to compound IC50 for human MIAPaCa2 cells; format: functional
# [33] = tested on: BT-474; test: Sensitivity ratio of chlorambucil IC50 to compound IC50 for human BT474 cells; format: functional
# [34] = Drug uptake in mitochondria of human MIAPaCa2 cells at 10 uM after 18 hrs using […] staining by laser-scanning confocal microscopy; format: ADME; details: mia paca-2, 18 h; how it was run: as §3
# [35] = tested on: Hs-578T; test: Sensitivity ratio of chlorambucil IC50 to compound IC50 for human Hs 578T cells; format: functional
# [36] = tested on: MIA PaCa-2; test: Induction of nuclear DNA damage in human MIAPaCa2 cells assessed as increase in gammaH2A.X expression after 24 hrs by Western blotting analysis in presence of NAC relative to control; format: functional
# [37] = Cytotoxicity against human BxPC3 cells after 72 hrs by MTT assay; format: functional, cell-based; details: BXPC-3, 72 h; how it was run: as §2
# [38] = tested on: MDA-MB-468; test: Induction of nuclear DNA damage in human MDA-MB-468 cells assessed as increase in gammaH2A.X expression at 2 uM by Western blotting analysis; format: functional, cell-based; details: TDE = time-dependent effect
# [39] = tested on: BXPC-3; test: Sensitivity ratio of chlorambucil IC50 to compound IC50 for human BxPC3 cells; format: functional
# [40] = Antitumor activity against human MIAPaCa2 cells xenografted in athymic nude mouse assessed as inhibition of tumor growth at 10 mg/kg, ip administered 5 times a week for 36 days; format: functional; details: MIA PaCa-2, ip, 864 h, route intraperitoneal, read-out: TGI
# How it was run: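 Established subcutaneous xenografts (2 × 10^6 cells in 1:1 matrigel–basal DMEM, right rear flank) in 4−6 week old mice; randomized at ~100 mm3, n = 6 per group. Dosed ip 10 mg/kg five times weekly; DMSO stock diluted in saline or sesame oil. Caliper volume V = d2 × D/2. Unpaired Student's t-test vs vehicle at day 36.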
# [41] = tested on: MDA-MB-435; test: Sensitivity ratio of chlorambucil IC50 to compound IC50 for wild type human MDA-MB-435 cells; format: functional
# [42] = tested on: MCF7; test: Cytotoxicity against human MCF7 cells after 72 hrs by MTT assay; format: functional, cell-based; details: MCF7, 72 h; how it was run: as §2
# [43] = Cell cycle arrest in human MIAPaCa2 cells assessed as accumulation at G2/M phase at 20 uM after 24 to 48 hrs by flow cytometry; format: functional, cell-based; details: MIA PaCa-2; how it was run: as §1
# [44] = Cell cycle arrest in human MIAPaCa2 cells assessed as increase of […] cells at 20 uM after 24 to 72 hrs by flow cytometry; format: functional, cell-based; details: MIA PaCa-2; how it was run: as §1
# [45] = tested on: MDA-MB-468; test: Induction of nuclear DNA damage in human MDA-MB-468 cells assessed as increase in gammaH2A.X expression at 20 uM by Western blotting analysis; format: functional, cell-based; details: TDE = time-dependent effect
# [46] = tested on: MIA PaCa-2; test: Induction of nuclear DNA damage in human MIAPaCa2 cells assessed as increase in gammaH2A.X expression at 75 uM by Western blotting analysis; format: functional, cell-based; details: TDE = time-dependent effect
smiles,measurement,setting,value
O=C(CCCc1ccc(N(CCCl)CCCl)cc1)NCCC[P+](c1ccccc1)(c1ccccc1)c1ccccc1.O=C([O-])C(F)(F)F,Ratio IC50,[1],25.8
same,Activity,[2],Active
same,Ratio IC50,[3],7.7
same,pIC50,[4],5.24
same,pIC50,[5],5.14
same,pIC50,[6],4.94
same,pIC50,[7],4.46
same,pIC50,[8],6.22
same,pIC50,[9],5.80
same,Ratio IC50,[10],54.8
same,Activity,[11],Active
same,Ratio IC50,[12],79.9
same,Drug uptake,[13],Active
same,Activity,[14],Active
same,pIC50,[15],5.62
same,Drug uptake,[16],Not Active
same,pIC50,[17],4.82
same,Ratio IC50,[18],5
same,pIC50,[19],5.77
same,Ratio IC50,[20],>2.1
same,Ratio IC50,[21],43.4
same,pIC50,[22],< 4.70
same,Ratio IC50,[23],11.7
same,Activity,[24],Dose-dependent effect
same,pIC50,[25],5.52
same,Ratio IC50,[26],27.4
same,Activity,[27],tde
same,pIC50,[28],5.19
same,pIC50,[29],5.02
same,Activity,[30],Dose-dependent effect
same,fold change (FC),[31],2.9
same,Ratio IC50,[32],>40
same,Ratio IC50,[33],36.5
same,Drug uptake,[34],Active
same,Ratio IC50,[35],14.3
same,fold change (FC),[36],1.2
same,pIC50,[37],5.60
same,Activity,[38],tde
same,Ratio IC50,[39],>40
same,inhibition in vivo at 10 mg/kg,[40],45%
same,Ratio IC50,[41],50
O=C(CCCc1ccc(N(CCCl)CCCl)cc1)NCCC[P+](C1CCCCC1)(C1CCCCC1)C1CCCCC1,pIC50,[42],4.40
O=C(CCCc1ccc(N(CCO)CCO)cc1)NCCC[P+](c1ccccc1)(c1ccccc1)c1ccccc1,pIC50,[42],4.10
O=C(O)CCCc1ccc(N(CCCl)CCCl)cc1 [CHLORAMBUCIL],pIC50,[4],3.61
same,pIC50,[5],< 3.70
same,pIC50,[6],3.79
same,pIC50,[7],< 3.70
same,Activity,[43],Active
same,pIC50,[8],4.17
same,Activity,[44],Active
same,pIC50,[9],4.11
same,pIC50,[15],3.72
same,pIC50,[17],< 3.70
same,pIC50,[19],4.36
same,pIC50,[22],< 3.70
same,pIC50,[25],3.82
same,pIC50,[28],3.62
same,pIC50,[29],< 3.70
same,fold change (FC),[31],2.5
same,Activity,[45],tde
same,Activity,[46],tde
same,fold change (FC),[36],2.6
same,pIC50,[37],< 4.00
same,pIC50,[42],4.13
same,inhibition in vivo at 10 mg/kg,[40],61.5%
CCCC[P+](CCCC)(CCCC)CCCNC(=O)CCCc1ccc(N(CCCl)CCCl)cc1,pIC50,[42],4.46
